Assay results from PubChem BioAssay.
Inconclusive results are not listed.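 The calls were made as follows, unless noted: active = viability at or below 27.92% in each of two runs, the all-compound median minus 4 SD; inconclusive = no clear call, values can overlap the other calls; inactive = the rest.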

Columns and labels:
[1] = OD615 S. cerevisiae growth inhibition, permissive medium, pilot counter-assay, permissive growth control for S. cerevisiae lifespan shortening project (AID 705;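 active = growth inhibition above 25% in both replicates, a cutoff set 3 SD above the mean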); conditions: OD615, 24 h, at 10 µM, hits give high values
How it was run: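 assay system = Saccharomyces cerevisiae strain carrying genetically modified DeaD replicative-lifespan system | technique = absorbance (optical density) at 615 nm | buffer or medium = permissive raffinose/galactose medium | timing = cells pre-grown 4 h, then 24 h compound exposure, 30 °C humidified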

[2] = Restrictive medium S. cerevisiae growth inhibition, OD615, pilot screen of yeast lifespan reduction project, restrictive growth control (AID 706;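 active = growth inhibition above a set limit, 3 SD over mean compound inhibition, in both replicates, cut at about 43% in these data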;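 also: modified DeaD lifespan yeast strain shifted to restrictive glucose medium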); conditions: OD615, 48 h, at 10 µM, hits give high values
How it was run: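 System: modified S. cerevisiae. Buffer or medium: CSMM-D glucose medium. Incubation: 4 h pre-growth plus 48 h compound exposure, 30 °C. Detection: absorbance (optical density) measured at 615 nm.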

[3] = viability gain of MRP-1-high H69AR cells under doxorubicin, pilot screen, MRP-1 activator project, CellTiter-Glo, duplicate (AID 807;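 active = viability increase at or above a cutoff of the median across tested compounds plus 3 SD, cut at about 8.5% in these data, passing the limit was not always enough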;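 also: compound pretreatment 18-22 h then 72 h combined with doxorubicin; 0% = doxorubicin alone and 100% = vehicle without doxorubicin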); conditions: H69AR viability with doxorubicin, CellTiter-Glo luminescence; at 10 µM; hits give high values
[4] = growth suppression of beta-catenin knockout HCT116, pilot screen, human colon tumor cells (AID 823;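 active = cell viability at or below a set limit in both duplicate runs, the limit being the all-compound median minus 4 SD, cut at about 23% in these data, passing the limit was not always enough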;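 also: 0% = wells killed by 20 µM Hyamine and 100% = untreated DMSO cell wells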); conditions: CellTiter-Glo, 60 h, at 10 µM, hits give low values
[5] = growth suppression of PTEN-deleted HCT116, pilot screen, cell-based, HCT116 clonal line, CellTiter-Glo (AID 824); conditions: 60 h, at 10 µM, hits give low values;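 also: 0% = 20 µM Hyamine control and 100% = vehicle cell control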
[6] = inhibitors of the yeast RAM network, pilot screen, dse1pr::URA3 reporter, 5-FOA selection (AID 869;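 active = inhibition over a set limit, the all-compound mean plus 3 SD, in both replicate runs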;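 also: 0% = DMSO wells with no growth and 100% = 10 µM 1-NA-PP1 with full growth; RAM network block rescues cells from 5-FOA so hits raise OD615 growth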); conditions: S. cerevisiae dse1pr::URA3 5-FOA growth, OD615, 2 d; at 10 µM; hits give high values; strain carries analog-sensitive mutant Cbk1 kinase
[7] = RAM signaling pathway blockade in yeast – S. cerevisiae, Pdr1DBD-CYC8 efflux-inhibited sensitized strain, primary screen (AID 1298;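 active = RAM network inhibition above 8.4% in each of two replicates, 3 SD over the compound average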;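 also: 0% = DMSO untreated cells without growth and 100% = 10 µM 1-NA-PP1 full growth; higher means more yeast growth rescued from 5-FOA killing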); conditions: S. cerevisiae cbk1-as DSE1-URA3 strain, 5-FOA growth OD615, 2 d; at 50 µM; hits give high values

N#Cc1ccc(OCCN2C(=O)NC3(CCSC3)C2=O)cc1 (centres undefined)
inactive: growth inhibition [1] -2.65% | growth inhibition [2] -19% | viability increase [3] -1.88% | viability [4] 101% | viability [5] 94.4% | inhibition [6] 0.975% | RAM network inhibition [7] 0.56%

COc1ccc(CCNC(=O)c2cc3ccccn3n2)c(OC)c1OC
inactive: growth inhibition [1] -3.78% | growth inhibition [2] 7.63% | viability increase [3] -0.02% | viability [4] 112% | viability [5] 106% | inhibition [6] 1.92% | RAM network inhibition [7] -0.2%

COc1ccc(Br)cc1S(=O)(=O)N(CC(=O)N1CCOCC1)c1ccccc1
inactive: growth inhibition [1] -2.82% | growth inhibition [2] -7.74% | viability increase [3] -2.08% | viability [4] 98.1% | viability [5] 98.6% | inhibition [6] 2.6% | RAM network inhibition [7] 3.62%

Cc1cc(C)c(S(=O)(=O)Nc2ccc(O)cc2)c(C)c1
inactive: growth inhibition [1] -9% | growth inhibition [2] 3.16% | viability increase [3] -1.56% | viability [4] 91.6% | viability [5] 89.2% | inhibition [6] 1.2% | RAM network inhibition [7] 2.25%

COc1ccc(C)cc1NC(=O)c1nnn(CCc2ccccc2)c1N
inactive: growth inhibition [1] -5.25% | growth inhibition [2] -3.95% | viability increase [3] -5.29% | viability [4] 85.8% | viability [5] 81.5% | inhibition [6] 2.73% | RAM network inhibition [7] 3.9%

C=CCOC(=O)C1=C(C)N=C2SCCC(=O)N2C1c1ccc(OC(=O)c2ccco2)cc1 (centres undefined)
inactive: growth inhibition [1] 5.35% | growth inhibition [2] 24.3% | viability increase [3] -0.72% | viability [4] 94.2% | viability [5] 85.8% | inhibition [6] 1.94% | RAM network inhibition [7] 5.69%

CC(=O)COC(=O)c1cccc(N2C(=O)C3C4C=CC(C4)C3C2=O)c1 (centres undefined)
inactive: growth inhibition [1] -0.62% | growth inhibition [2] 8.06% | viability increase [3] -1.07% | viability [4] 105% | viability [5] 93.5% | inhibition [6] 1.27% | RAM network inhibition [7] 0.67%

COc1cc(/C=N/n2cnnc2)ccc1OC(=O)c1ccncc1
inactive: growth inhibition [1] -13.9% | growth inhibition [2] -15.2% | viability increase [3] -2.23% | viability [4] 92.9% | viability [5] 99.1% | inhibition [6] 1.43% | RAM network inhibition [7] 1.08%

O=S(=O)(c1ccc(Br)cc1)N1CCN(c2cc(-c3ccccc3)nc3ncnn23)CC1
inactive: growth inhibition [1] -4.71% | growth inhibition [2] -15.6% | viability increase [3] -5.82% | viability [4] 61.9% | viability [5] 71.9% | inhibition [6] 2.37% | RAM network inhibition [7] 2.33%

COc1ccc(C(=O)N2CCN(S(=O)(=O)c3ccc(C)cc3C)CC2)cc1OC
inactive: growth inhibition [1] -11.3% | growth inhibition [2] -13.3% | viability increase [3] 0.12% | viability [4] 93.2% | viability [5] 90.3% | inhibition [6] 1.12% | RAM network inhibition [7] 2.18%

CCCN(CCC)CCCNC(=O)c1cc2c(=O)n(C)c3ccccc3c2n1C
inactive: growth inhibition [1] -3.03% | growth inhibition [2] -4.35% | viability increase [3] -6.97% | viability [4] 72.5% | viability [5] 77.1% | inhibition [6] 1.22% | RAM network inhibition [7] 3.47%

CC1(C)Oc2ccc3ccc(=O)oc3c2/C(=C/Nc2ccccn2)C1=O
inactive: growth inhibition [1] -22.4% | growth inhibition [2] -16% | viability increase [3] -1.39% | viability [4] 95% | viability [5] 93.3% | inhibition [6] 4.12% | RAM network inhibition [7] 6.38%

O=C(NC1CSC/C1=N\O)c1ccccc1 (centres undefined)
inactive: growth inhibition [1] -9.51% | growth inhibition [2] -1.84% | viability increase [3] -2.52% | viability [4] 103% | viability [5] 101% | inhibition [6] 1.17% | RAM network inhibition [7] 1.84%

Cc1cc(Nc2cccc(Cl)c2C)n2ncnc2n1
inactive: growth inhibition [1] -2.94% | growth inhibition [2] -1.32% | viability increase [3] -1.11% | viability [4] 94.2% | viability [5] 95% | inhibition [6] 2.26% | RAM network inhibition [7] 2.35%

O=c1[nH]c2c(s1)C=Nc1ccccc1N2
inactive: growth inhibition [1] -5.34% | growth inhibition [2] 3.4% | viability increase [3] -2.29% | viability [4] 89.9% | viability [5] 91.6% | inhibition [6] 1.6% | RAM network inhibition [7] 0.32%

CC1CCCC(NC(=O)c2ccc3c(c2)N(Cc2ccccc2)C(=O)CS3=O)C1C (centres undefined)
inactive: growth inhibition [1] 0.145% | growth inhibition [2] 4.42% | viability increase [3] -3.1% | viability [4] 70.8% | viability [5] 62.5% | inhibition [6] 0.69% | RAM network inhibition [7] 5.92%

C#CCn1c(=NC(=O)CN2C(=O)CCC2=O)sc2cccc(C)c21
inactive: growth inhibition [1] -15.5% | growth inhibition [2] -1.5% | viability increase [3] -3.32% | viability [4] 93.3% | viability [5] 88.8% | inhibition [6] 1.89% | RAM network inhibition [7] 2.03%
